The test system of experiment [1] is MCF7. Put plainly: […] breast tumor cell proliferation inhibition by the compound in vitro at a concentration of 0.15 uM. The class given is functional, Homo sapiens. The method, boiled down:
(§1)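 Breast tumor cells treated with specified compound concentrations in RPMI-1640 in 1% agar with 5% FBS for 1 week. Viability compared with a control given distilled water in place of drug; 5-fluorouracil as standard cytotoxic drug. Reported as concentration-dependent cell survival.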

A short description of experiment [2]: Calu3 lung tumor cell proliferation inhibition by the compound in vitro at a concentration of 1.5 uM. Type of experiment: functional, Homo sapiens. Put shortly:
(§2)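 Tumor cells grown in RPMI-1640 in 1% agar with 5% fetal bovine serum, exposed to the specified concentrations for 1 week. Viability was assessed against a control given distilled water in place of drug. 5-Fluorouracil served as the positive cytotoxic standard. Results are reported as concentration-dependent cell survival.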

Experiment [3] relates to MCF7. Put plainly: […] breast tumor cell proliferation inhibition by the compound in vitro at a concentration of 0.015 uM. Type of experiment: functional, Homo sapiens. The method, boiled down:
as §1

The test system of experiment [4] is Human immunodeficiency virus 1. Put plainly: Inhibitory effect against HIV-1 in human peripheral blood monocyte cells(PBMC) (EC50-22.6 ug/mL). Type of experiment: functional, organism-based.
Experiment [5] is described as follows: Calu3 lung tumor cell proliferation inhibition by the compound in vitro at a concentration of 0.015 uM. Type of experiment: functional, Homo sapiens. The method, boiled down: as §2
The subject of experiment [6] is COLO 320DM. Put plainly: COLO 320DM colon tumor cell proliferation inhibition by the compound in vitro at a concentration of 0.015 uM. Type of experiment: functional, Homo sapiens. The method, boiled down: as §2
The test system of experiment [7] is MT4. Put plainly: Cytotoxic effect in cultured MT-4 lymphocytes at a concentration of 100 ug/mL (0.3750 uM/mL). The class given is functional, Homo sapiens. Put shortly:
(§3)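 MT-4 cells at 5 × 10^4 cells/well, 1 mL total, cultured with compound diluted in RPMI 1640 with 10% FBS, 10 mM HEPES, penicillin/streptomycin and 2 mM glutamine, at 37 °C under 5% CO2. Viability was scored by trypan blue exclusion on days 4 and 7, in triplicate, as % viable cells.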

Experiment [8] concerns COLO 320DM. Nature of the experiment: COLO 320DM colon tumor cell proliferation inhibition by the compound in vitro at a concentration of 1.5 uM. Type of experiment: functional, Homo sapiens. The method, boiled down: as §2
Experiment [9] has as its system Human immunodeficiency virus 1. Put plainly: Inhibitory effect against HIV-1 induced cytopathic effects(HIV-1 neutralization) in MT-4 lymphocytes at a concentration of 10 ug/mL (0.0375 uM/mL). The class given is functional. The method, boiled down: (§4)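 HIV-1 Molt IIIB (~2 × 10^4 TCID50 in 100 μL) preincubated 1 h at 37 °C with a single compound dose, then added to MT-4 cells (5 × 10^5 cells/well, 1 mL). Cultured at 37 °C, 5% CO2. Viable cells counted by trypan blue exclusion on days 4 and 7. Triplicates; % viable cells. Controls: infected cells (positive), uninfected cells (negative).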
In general terms: Damage to the host cells serves as the signal in cytopathic effect assays.

The subject of experiment [10] is MT4. Put plainly: Cytotoxic effect in cultured MT-4 lymphocytes at a concentration of 2 ug/mL (0.0076 uM/mL). Type of experiment: functional, Homo sapiens. The method, boiled down: as §3
For experiment [11], the system named is MT4. Put plainly: Cytotoxic effect in cultured MT-4 lymphocytes at a concentration of 10 ug/mL (0.0375 uM/mL). The class given is functional, Homo sapiens. The method, boiled down:
as §3

The test system of experiment [12] is COLO 320DM. Nature of the experiment: COLO 320DM colon tumor cell proliferation inhibition by the compound in vitro at a concentration of 0.15 uM. The class given is functional, Homo sapiens. The method, boiled down:
as §2

The nature of experiment [13]: Calu3 lung tumor cell proliferation inhibition by the compound in vitro at a concentration of 0.15 uM. Type of experiment: functional, Homo sapiens. Put shortly: as §2
Experiment [14] has as its system MCF7. Nature of the experiment: […] breast tumor cell proliferation inhibition by the compound in vitro at a concentration of 1.5 uM. Type of experiment: functional, Homo sapiens. Put shortly: as §1
Experiment [15] has as its system Human immunodeficiency virus 1. Put plainly: Inhibitory effect against HIV-1 induced cytopathic effects(HIV-1 neutralization) in MT-4 lymphocytes at a concentration of 100 ug/mL (0.3500 uM/mL). Type of experiment: functional. Put shortly: as §4
Experiment [16] has as its system Human immunodeficiency virus 1. Nature of the experiment: Inhibitory effect against HIV-1 in human peripheral blood monocyte cells(PBMC) (EC50 ->7.44 ug/mL). Type of experiment: functional, organism-based.
Experiment [17] concerns MT4. Put plainly: Cytotoxic effect in cultured MT-4 lymphocytes at a concentration of 10 ug/mL (0.0350 uM/mL). Type of experiment: functional, Homo sapiens. The method, boiled down: as §3
Experiment [18] has as its system MT4. Put plainly: Cytotoxic effect in cultured MT-4 lymphocytes at a concentration of 2 ug/mL (0.0070 uM/mL). Type of experiment: functional, Homo sapiens. Put shortly:
as §3

Experiment [19] deals with MT4. Put plainly: Cytotoxic effect in cultured MT-4 lymphocytes at a concentration of 100 ug/mL (0.3500 uM/mL). Type of experiment: functional, Homo sapiens. Put shortly:
as §3

Experiment [20] concerns Human immunodeficiency virus 1. Put plainly: Inactivation of HIV-MN strain in MT-4 lymphocytes in vitro at a concentration of 200 ug/mL (0.70 uM/mL). The class given is functional. Put shortly:
(§5)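 Compound (50 μL) was mixed with 50 μL of HIV-1 Molt IIIB or HIV-MN inoculum in RPMI 1640 for 1 h at room temperature. The mixture was added to 5 × 10^4 MT-4 cells and kept 7 days at 37 °C, 5% CO2. MTT (5.0 mg/mL) was added for 4 h, the reaction was stopped with 0.04 N HCl/2-propanol, and OD was read at 570 nm. % inactivation was calculated from OD relative to uninfected cells and untreated virus, mean of three.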

Experiment [21] relates to Human immunodeficiency virus 1. Nature of the experiment: Inhibitory effect (100 uM) against HIV-1 in human peripheral blood monocyte cells(PBMC) (EC50 ->28.6 ug/mL). Type of experiment: functional.
Experiment [22] in a line: Calu3 lung tumor cell proliferation inhibition by the compound in vitro at a concentration of 60 uM. Type of experiment: functional, Homo sapiens. The method, boiled down:
as §2

Experiment [23] has as its system Human immunodeficiency virus 1. Put plainly: Inactivation of HIV-MN strain in MT-4 lymphocytes in vitro at a concentration of 100 ug/mL (0.35 uM/mL). The class given is functional. Put shortly: as §5
Experiment [24] deals with Human immunodeficiency virus 1. Nature of the experiment: Protection of MT-4 lymphocytes by the compound against HIV-1 infectivity in vitro at a concentration of 200 ug/mL (0.70 uM/mL). Type of experiment: functional. Put shortly:
(§6)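 Virus (HIV-1 Molt IIIB, ~2 × 10^4 TCID50) preincubated with compound 1 h at 37 °C, 5% CO2. Then added to MT-4 cells (5 × 10^5 cells/well) and cultured at 37 °C. Trypan blue viability counts taken on days 4 and 7, triplicate at each concentration. Controls were infected and uninfected cells. Reported as % viable (surviving) MT-4 cells.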

Experiment [25] can be described thus: Calu3 lung tumor cell proliferation inhibition by the compound in vitro at a concentration of 0.6 uM. The class given is functional, Homo sapiens. The method, boiled down:
as §2

Experiment [26] has as its system COLO 320DM. Nature of the experiment: COLO 320DM colon tumor cell proliferation inhibition by the compound in vitro at a concentration of 0.6 uM. The class given is functional, Homo sapiens. Put shortly: as §2
In experiment [27] the test system is MCF7. Put plainly: […] breast tumor cell proliferation inhibition by the compound in vitro at a concentration of 0.6 uM. The class given is functional, Homo sapiens. The method, boiled down: as §1
Experiment [28] concerns COLO 320DM. Put plainly: COLO 320DM colon tumor cell proliferation inhibition by the compound in vitro at a concentration of 6.0 uM. The class given is functional, Homo sapiens. The method, boiled down:
as §2

For experiment [29], the system named is COLO 320DM. Nature of the experiment: COLO 320DM colon tumor cell proliferation inhibition by the compound in vitro at a concentration of 60 uM. Type of experiment: functional, Homo sapiens. Put shortly: as §2
The test system of experiment [30] is Human immunodeficiency virus 1. Put plainly: Percent inhibition of HIV-1 binding to H-9 cells at a concentration of 100(ug/mL). The class given is functional. Put shortly: (§7)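 HIV-1 Molt IIIB (50 μL) incubated overnight with compound at 100 μg/mL, then with uninfected H-9 cells 2 h at 37 °C. Washed; stained with HIV-positive human serum (1:100) then FITC anti-human IgG (1:10), 30 min at 4 °C each. Formaldehyde-fixed (0.5%) and analysed by flow cytometry for % virus bound and % binding inhibition.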

Experiment [31] can be described thus: Calu3 lung tumor cell proliferation inhibition by the compound in vitro at a concentration of 6.0 uM. Type of experiment: functional, Homo sapiens. The method, boiled down: as §2
Experiment [32] concerns Human immunodeficiency virus 1. Put plainly: Inactivation of HIV-MN strain in MT-4 lymphocytes in vitro at a concentration of 400 ug/mL (1.40 uM/mL). The class given is functional. Put shortly:
as §5

Experiment [33] relates to Human immunodeficiency virus 1. Nature of the experiment: Protection of MT-4 lymphocytes by the compound against HIV-1 infectivity in vitro at a concentration of 400 ug/mL (1.4 uM/mL). The class given is functional. Put shortly:
as §6

Experiment [34] deals with Human immunodeficiency virus 1. Put plainly: Percent HIV-1 bound to H-9 cells at a concentration of 100(ug/mL). The class given is functional. Put shortly:
as §7

Experiment [35] deals with Human immunodeficiency virus 1. Put plainly: Inactivation of HIV-MoltIIIB strain in MT-4 lymphocytes in vitro at a concentration of 100 ug/mL (0.35 uM/mL). The class given is functional. Put shortly:
as §5

Experiment [36] concerns Human immunodeficiency virus 1. Nature of the experiment: Inactivation of HIV-MoltIIIB strain in MT-4 lymphocytes in vitro at a concentration of 200 ug/mL (0.70 uM/mL). Type of experiment: functional. The method, boiled down:
as §5

Experiment [37] relates to Human immunodeficiency virus 1. Put plainly: Protection of MT-4 lymphocytes by the compound against HIV-1 infectivity in vitro at a concentration of 100 ug/mL (0.35 uM/mL). Type of experiment: functional. The method, boiled down: as §6
Experiment [38] relates to MCF7. Nature of the experiment: […] breast tumor cell proliferation inhibition by the compound in vitro at a concentration of 60 uM. Type of experiment: functional, Homo sapiens. The method, boiled down:
as §1

The subject of experiment [39] is Human immunodeficiency virus 1. Nature of the experiment: Inactivation of HIV-MoltIIIB strain in MT-4 lymphocytes in vitro at a concentration of 400 ug/mL (1.4 uM/mL). The class given is functional. Put shortly:
as §5

The subject of experiment [40] is MCF7. Put plainly: […] breast tumor cell proliferation inhibition by the compound in vitro at a concentration of 6.0 uM. The class given is functional, Homo sapiens. Put shortly: as §1

Structures are written as SMILES.

As for `Cc1nc2cc3nc4ccccc4c(O)c3cc2s1.Cl`, the Viability in the experiment with MCF7 [1] is 38%; in [2] it was 0%; in the experiment with MCF7 [3] it was 91%; in [5], 98%; in the experiment on COLO 320DM [6] it was 117%; with MT4 [7], 74.3%. For the same compound, the Viability in the experiment on COLO 320DM [8] was determined as 0%; in [9], 19.4%; in the experiment on MT4 [10] it was 91.9%; in the experiment on MT4 [11], 87.2%; in the experiment on COLO 320DM [12] it was 49%; in experiment [13], 36%. The Viability in the experiment with MCF7 [14] worked out at 0%. Further, a half-maximal effect in [4] (EC50) was put at 84.6 µM.

On to `Cc1nc2cc(Nc3ccccc3C(=O)[O-])ccc2s1.[Na+]`, for which the Viability was 18.2% in experiment [15], 92.6% in the experiment on MT4 [17], 87.5% with MT4 [18] and 93.3% with MT4 [19]. The EC50 in experiment [16] came out at 26 µM.

For the compound `O=C([O-])CSc1ccc2nc3ccccc3c(O)c2c1.[Na+]`, the Viability is 70.9% in experiment [15]; 0% in experiment [22]; 93.3% with MT4 [17]; 113% in [25]; 110% with COLO 320DM [26]; 85% in the experiment on MCF7 [27]. Also, the Viability with COLO 320DM [28] was 41%; in the experiment with COLO 320DM [29], 0%; in [31], 48%; with MT4 [18] it was 96.7%; with MCF7 [38], 0%; with MT4 [19] it was 92.6%. The Viability in the experiment on MCF7 [40] came out at 19%. Moreover, the Inactivation in [20] stood at 40.5%; in [23], 13.1%; in [32], 25%; in [35], 21%; in experiment [36] it was 100%; in experiment [39], 74.3%. In addition, the Inhibition in experiment [21] was 31%; in experiment [30] it was 32.7%. Moreover, the Survival was 81.4% in [24], 84.2% in experiment [33] and 72.7% in [37]. Besides, in experiment [34], the Bound stood at 22.4%.

Usually EC50 stands for the concentration that produces a half-maximal response. High values mean a need for much substance, low ones an effect from little substance. What is called Inhibition is the percentage by which the read-out fell short of the control. A higher Inhibition goes with strong suppression.
